Reference: publication PMC4500736 (Journal of neuroscience methods, 2015)
Where no end group is shown, it is not given here.

How the values were obtained:
[1] = test system: unilateral 6-OHDA lesioned F344 rats; assay: DA and DA metabolite levels; format: in vivo, rat; conditions: 5 weeks post 6-OHDA, 300 μg intranasal daily, p < 0.01
[2] = dissolved in 0.9% sterile saline; cited from earlier work
[3] = test system: unilateral 6-OHDA lesioned F344 rats; assay: TH+ fiber density in the SNpr of 6-OHDA lesioned rats; format: in vivo, rat; conditions: mean ± SEM
Summary of the method: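 Unilateral 3-site striatal 6-OHDA lesion (right hemisphere). Intranasal test compound 300 μg or vehicle daily for 7 days pre-lesion, ~60 min before infusion, then 35 ± 3 days. Midbrain fixed in 4% paraformaldehyde for 24 h, then 15 & 30% sucrose; 30 μm coronal sections. Ipsilateral SNpr TH+ immunoreactive area measured at −5.24, −5.60 and −5.96 mm from bregma. Two-tailed unpaired t-test.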

[4] = test system: unilateral 6-OHDA lesioned F344 rats; assay: d-amphetamine-induced rotation in 6-OHDA-lesioned rats; format: in vivo, rat; conditions: animals taken out to 6 weeks (data not shown), n = 3 DNSP-11, n = 2 vehicle
normal F344 rats = format: in vivo, rat; conditions: 300 μg intranasal 5 days a week for 3 weeks, p < 0.05
Summary of the method: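 Normal F344 rats under light isoflurane (~1.0–3.0% with […]), supine. Striatum and SN harvested as 2 mm sections, frozen −80 °C. DA, DOPAC, HVA by HPLC-EC (ng/g wet tissue); turnover ratios; one-way ANOVA, Bonferroni.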

For “PPEAPAEDRSL-NH2 [DNSP-11, Dopamine neuron stimulating peptide-11]”, the “reduction in DA turnover in the ipsilateral side to the lesion compared to vehicle” value [1] is listed as 39%, the “stability in 0.9% sterile saline” value [2] is listed as “stable” and the “Fiber Density for the Lesioned SNpr, Rostral” value ([3]; n = 6, vehicle 0.20 ± 0.03) is listed as 0.26 ± 0.09. For the same substance, the “Fiber Density for the Lesioned SNpr, Middle” value ([3]; n = 6, vehicle 0.22 ± 0.07) was 0.41 ± 0.20, the “Fiber Density for the Lesioned SNpr, Caudal” value ([3]; n = 6, vehicle 1.10 ± 0.67) was 0.91 ± 0.41 and the “reduction in d-amphetamine-induced rotations compared to vehicle” value [4] was 21%. The “increase in DA turnover in the SN compared to vehicle” value (normal F344 rats) was 34% and the “increase in DA turnover in the striatum compared to vehicle” value (normal F344 rats) was 25%.
